# Source: ChEMBL document CHEMBL1130247, “Antirhino/enteroviral vinylacetylene benzimidazoles: a study of their activity and oral plasma levels in mice” (J Med Chem, 1997)
# How the values were obtained:
# Human rhinovirus sp. [1] = assay: Antiviral activity against human rhinovirus 16; assay type: functional, organism-based
# [2] = Antiviral activity against human rhinovirus 14 (HRV-14) using CPE/XTT assay in human tumor cell lines.; assay type: organism-based, human rhinovirus type 14; settings: read-out: TC50 (the source's name)
# Method in brief: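 Cytopathic-effect assay run by an earlier published method, except that surviving host cells were quantified with XTT substrate instead of crystal violet staining.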
# Coxsackievirus [3] = assay: Antiviral activity against coxsackie virus A21; assay type: functional, organism-based
# Method in brief: (§1)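 HeLa monolayers in MEM with 5% FBS and 10 mM MgSO4, infected with virus for 1–2 h at room temperature. Overlay of 1.5% agarose mixed 1:1 with 2× MEM (2% FBS) holding graded compound concentrations, diluted in DMSO from a 20 mg/mL stock. Incubated at 37 °C until DMSO-control plaques reached optimal size. Formalin-fixed, crystal violet-stained, plaques counted in duplicate wells. IC50 by Reed–Muench.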
# Enterovirus C = assay: Antiviral activity against poliovirus 1; assay type: functional, organism-based; method in brief: as §1
# rhinovirus B14 = assay: Antiviral activity against human rhinovirus 14 using plaque reduction assay in HeLa cell lines; assay type: functional, organism-based, human rhinovirus type 14; settings: Rhinovirus B
# Human rhinovirus sp. [4] = assay: Antiviral activity against human rhinovirus 2; assay type: functional, organism-based
# [5] = Oral plasma concentration in mice at 100 mg/kg dosage within 4-hr time frame.; assay type: ADME, organism-based; set-up: route oral, dose 100 mg/kg; settings: mouse
# Coxsackievirus [6] = assay: Antiviral activity against coxsackie virus A21M; assay type: functional, organism-based
# Coxsackievirus [7] = assay: Antiviral activity against coxsackie virus B3; assay type: functional, organism-based; method in brief: as §1
# Human rhinovirus sp. [8] = assay: Antiviral activity against human rhinovirus 1A; assay type: functional, organism-based
# HeLa = assay: Antiviral activity against poliovirus 1 using PV-1 plaque reduction assay in HeLa cell lines; assay type: functional, cell-based; settings: Homo sapiens; method in brief: as §1
# [9] = Oral bioavailability in monkey; assay type: ADME, organism-based; settings: primates, in vivo
SMILES,IC50 (Human rhinovirus sp. [1]),CC50 [2],IC50 (Coxsackievirus [3]),IC50 (Enterovirus C),IC50 (rhinovirus B14),IC50 (Human rhinovirus sp. [4]),Cmax [5],"IC50 (Coxsackievirus [6]; Coxsackievirus, read-out: IC50)",IC50 (Coxsackievirus [7]),IC50 (Human rhinovirus sp. [8]),IC50 (HeLa),bioavailability [9],IC50 (Coxsackievirus [6])
C#C/C=C(/c1ccc2nc(N)n(S(=O)(=O)C(C)C)c2c1)c1ccccc1F,0.07 µg/mL,66 µg/mL,0.079 µg/mL,0.045 µg/mL,0.092 µg/mL,0.05 µg/mL,9200 ng/mL,0.1 µg/mL,0.05 µg/mL,0.035 µg/mL,,,
C#C/C=C(/c1ccc2nc(N)n(S(=O)(=O)C(C)C)c2c1)c1cc(F)ccc1F,0.099 µg/mL,63 µg/mL,0.069 µg/mL,0.032 µg/mL,0.11 µg/mL,0.079 µg/mL,9300 ng/mL,0.1 µg/mL,0.1 µg/mL,0.096 µg/mL,,,
C#C/C=C(\c1ccc(F)c(F)c1)c1ccc2nc(N)n(S(=O)(=O)C(C)C)c2c1,0.55 µg/mL,19 µg/mL,0.247 µg/mL,0.082 µg/mL,0.19 µg/mL,0.23 µg/mL,2900 ng/mL,0.22 µg/mL,0.1 µg/mL,0.12 µg/mL,,,
C#C/C=C(\c1cccc(C(F)(F)F)c1)c1ccc2nc(N)n(S(=O)(=O)C(C)C)c2c1,,> 100 µg/mL,,,0.4 µg/mL,,4900 ng/mL,,,,,,
C#C/C=C(\c1ccc(OC)c(F)c1)c1ccc2nc(N)n(S(=O)(=O)C(C)C)c2c1,0.06 µg/mL,5.5 µg/mL,0.032 µg/mL,0.016 µg/mL,0.061 µg/mL,0.054 µg/mL,9200 ng/mL,0.029 µg/mL,0.035 µg/mL,0.049 µg/mL,,,
C#C/C=C(\c1ccccc1)c1cc2c(cc1F)nc(N)n2S(=O)(=O)C(C)C,,13 µg/mL,,,,,16000 ng/mL,,,,1.5 µg/mL,46%,
C#C/C=C(\c1ccccc1)c1ccc2nc(N)n(S(=O)(=O)C(C)C)c2c1F,,57 µg/mL,,,2.8 µg/mL,,520 ng/mL,,,,,,
C#C/C=C(\c1ccc(C)cc1)c1ccc2nc(N)n(S(=O)(=O)C(C)C)c2c1,,5.7 µg/mL,,,0.075 µg/mL,,610 ng/mL,,,,,,
C#C/C=C(\c1cc(F)cc(F)c1)c1ccc2nc(N)n(S(=O)(=O)C(C)C)c2c1,0.26 µg/mL,32 µg/mL,0.19 µg/mL,0.12 µg/mL,0.17 µg/mL,0.18 µg/mL,18000 ng/mL,0.23 µg/mL,0.14 µg/mL,0.12 µg/mL,,,
C#C/C=C(\c1cccc(F)c1)c1ccc2nc(N)n(S(=O)(=O)N(C)C)c2c1,0.04 µg/mL,> 100 µg/mL,0.1 µg/mL,0.047 µg/mL,0.061 µg/mL,0.05 µg/mL,8400 ng/mL,0.09 µg/mL,0.07 µg/mL,0.053 µg/mL,,,
C/C=C(\c1ccccc1)c1ccc2nc(N)n(S(=O)(=O)C(C)C)c2c1,,,,,,,5100 ng/mL,,,,,,
CC(C)S(=O)(=O)n1c(N)nc2ccc(C(=O)c3cccc(F)c3)cc21,,15.9 µg/mL,,,2.1 µg/mL,,,,,,,,
C#C/C=C(\c1cccc(F)c1)c1ccc2nc(N)n(S(=O)(=O)C(C)C)c2c1,0.057 µg/mL,5.3 µg/mL,0.085 µg/mL,0.037 µg/mL,0.06 µg/mL,0.069 µg/mL,12000 ng/mL,0.046 µg/mL,0.032 µg/mL,0.027 µg/mL,,,
C#C/C=C(\c1cccc(Cl)c1)c1ccc2nc(N)n(S(=O)(=O)C(C)C)c2c1,0.19 µg/mL,20 µg/mL,0.23 µg/mL,0.15 µg/mL,0.21 µg/mL,0.12 µg/mL,18000 ng/mL,0.18 µg/mL,0.17 µg/mL,0.13 µg/mL,,,
CC#C/C=C(\c1cccc(F)c1)c1ccc2nc(N)n(S(=O)(=O)C(C)C)c2c1,0.09 µg/mL,3.1 µg/mL,0.33 µg/mL,0.12 µg/mL,0.26 µg/mL,0.28 µg/mL,640 ng/mL,0.36 µg/mL,0.19 µg/mL,0.14 µg/mL,,,
C#C/C=C(\c1ccc(OC(F)(F)F)cc1)c1ccc2nc(N)n(S(=O)(=O)C(C)C)c2c1,0.22 µg/mL,18 µg/mL,0.22 µg/mL,0.27 µg/mL,0.55 µg/mL,0.35 µg/mL,2000 ng/mL,0.5 µg/mL,0.7 µg/mL,0.26 µg/mL,,,
C#C/C=C(\c1ccccc1)c1ccc2nc(N)n(S(=O)(=O)C(C)C)c2c1,0.039 µg/mL,11 µg/mL,0.037 µg/mL,0.037 µg/mL,0.094 µg/mL,0.065 µg/mL,,0.089 µg/mL,0.1 µg/mL,0.033 µg/mL,,,
C#C/C=C(\c1ccc(OC)cc1)c1ccc2nc(N)n(S(=O)(=O)C(C)C)c2c1,0.029 µg/mL,5.2 µg/mL,0.047 µg/mL,0.04 µg/mL,0.059 µg/mL,0.041 µg/mL,,0.051 µg/mL,0.055 µg/mL,0.03 µg/mL,,,
C#C/C=C(\c1ccc(F)cc1)c1ccc2nc(N)n(S(=O)(=O)C(C)C)c2c1,0.098 µg/mL,5.8 µg/mL,0.1 µg/mL,0.067 µg/mL,0.13 µg/mL,0.091 µg/mL,9200 ng/mL,,0.095 µg/mL,0.078 µg/mL,,23%,0.062 µg/mL
C#C/C=C(\c1ccc(N(C)C)cc1)c1ccc2nc(N)n(S(=O)(=O)C(C)C)c2c1,0.08 µg/mL,5.3 µg/mL,0.14 µg/mL,0.059 µg/mL,0.117 µg/mL,0.06 µg/mL,210 ng/mL,0.13 µg/mL,0.06 µg/mL,0.048 µg/mL,,,
CC(C)S(=O)(=O)n1c(N)nc2ccc(/C(=N/O)c3ccccc3)cc21 [ENVIROXIME],,,,,,,890 ng/mL,,,,,,
